Source: ChEMBL document CHEMBL1155420, “Synthesis, antibacterial and antifungal activities of some carbazole derivatives” (2010)
Values after ≈ are worked out from the molar mass of the structure shown.

What was measured:
Format in all cases: functional
[1] = test system: Staphylococcus aureus; experiment: Antibacterial activity against Methicillin-Resistant Staphylococcus aureus subsp. aureus N315 after 24 hrs by two fold serial dilution method; conditions: N315, 24 h
Method in brief: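 Modified microbroth dilution following National Committee for Clinical Laboratory Standards methods. Twofold serial dilutions were set at 512, 256, 128, 64, 32, 16, 8, 4, 2, 1 and 0.5. Dilutions were inoculated with strain N315 and incubated at 37 °C for 24 h. A solvent control used medium with DMSO at the same dilutions. Read-out was the MIC.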

[2] = test system: Candida albicans; experiment: Antifungal activity against Candida albicans ATCC 76615 after 24 hrs by two fold serial dilution method; conditions: ATCC 76615, 24 h
Method in brief: (§1)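 Modified NCCLS microbroth dilution, with eleven compound concentrations from 0.5 to 512 µg/mL. Dilutions were inoculated and incubated at 35 °C for 24 h. MIC50 was taken as the first well showing about 50% growth reduction versus the drug-free well.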

[3] = test system: Pseudomonas aeruginosa; experiment: Antibacterial activity against Pseudomonas aeruginosa ATCC 27853 after 24 hrs by two fold serial dilution method; conditions: ATCC 27853, 24 h
Method in brief: (§2)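 MICs determined by modified microbroth twofold dilution per NCCLS. Compounds were tested at 512, 256, 128, 64, 32, 16, 8, 4, 2, 1 and 0.5 µg/mL. Dilutions were inoculated and incubated at 37 °C for 24 h. A DMSO solvent control in test medium was run at the same dilutions.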

[4] = test system: Escherichia coli; experiment: Antibacterial activity against Escherichia coli ATCC 25922 after 24 hrs by two fold serial dilution method; conditions: ATCC 25922, 24 h; method in brief: as §2
[5] = test system: Aspergillus fumigatus; experiment: Antifungal activity against Aspergillus fumigatus ATCC 96918 after 24 hrs by two fold serial dilution method; conditions: ATCC 96918, 24 h; method in brief: as §1
[6] = test system: Proteus vulgaris; experiment: Antibacterial activity against Proteus vulgaris ATCC 49027 after 24 hrs by two fold serial dilution method; conditions: ATCC 49027, 24 h; method in brief: as §2
[7] = test system: Staphylococcus aureus; experiment: Antibacterial activity against Staphylococcus aureus ATCC 29213 after 24 hrs by two fold serial dilution method; conditions: ATCC 29213, 24 h; method in brief: as §2
[8] = test system: Bacillus subtilis; experiment: Antibacterial activity against Bacillus subtilis ATCC 21216 after 24 hrs by two fold serial dilution method; conditions: ATCC 21216, 24 h; method in brief: as §2

SMILES | MIC50 [1] | MIC50 [2] | MIC50 [3] | MIC50 [4] | MIC50 [5] | MIC50 [6] | MIC50 [7] | MIC50 [8]
BrCCCCn1c2ccccc2c2ccccc21 | > 512 µg/mL | 512 µg/mL (≈ 1690 µM) | 128 µg/mL (≈ 424 µM) | > 512 µg/mL | > 512 µg/mL | > 512 µg/mL | 256 µg/mL (≈ 847 µM) | > 512 µg/mL
c1ccc2c(c1)c1ccccc1n2CCCCn1cncn1 | > 512 µg/mL | 2 µg/mL (≈ 6.89 µM) | 128 µg/mL (≈ 441 µM) | 32 µg/mL (≈ 110 µM) | > 512 µg/mL | > 512 µg/mL | 256 µg/mL (≈ 882 µM) | > 512 µg/mL
c1ccc2c(c1)c1ccccc1n2CCCCCCn1cncn1 | 64 µg/mL (≈ 201 µM) | 2 µg/mL (≈ 6.28 µM) | 32 µg/mL (≈ 100 µM) | 16 µg/mL (≈ 50.2 µM) | > 512 µg/mL | > 512 µg/mL | 32 µg/mL (≈ 100 µM) | > 512 µg/mL
Clc1ccc(C[n+]2cnn(Cc3ccc(Cn4c5ccccc5c5ccccc54)cc3)c2)c(Cl)c1.[Cl-] | 8 µg/mL | 32 µg/mL | 4 µg/mL | 2 µg/mL | 64 µg/mL | 8 µg/mL | 2 µg/mL | 2 µg/mL
c1ccc2c(c1)c1ccccc1n2Cc1ccc(Cn2c3ccccc3c3ccccc32)cc1 | > 512 µg/mL | > 512 µg/mL | > 512 µg/mL | > 512 µg/mL | > 512 µg/mL | > 512 µg/mL | 256 µg/mL (≈ 586 µM) | > 512 µg/mL
c1ccc2c(c1)c1ccccc1n2CCCCn1c2ccccc2c2ccccc21 | > 512 µg/mL | > 512 µg/mL | > 512 µg/mL | > 512 µg/mL | > 512 µg/mL | 64 µg/mL (≈ 165 µM) | > 512 µg/mL | > 512 µg/mL
c1ccc2c(c1)c1ccccc1n2CCCCCCn1c2ccccc2c2ccccc21 | > 512 µg/mL | > 512 µg/mL | > 512 µg/mL | > 512 µg/mL | 256 µg/mL (≈ 615 µM) | > 512 µg/mL | 128 µg/mL (≈ 307 µM) | > 512 µg/mL
c1ccc2c(c1)c1ccccc1n2CCCCn1ccnc1 | 4 µg/mL (≈ 13.8 µM) | 16 µg/mL (≈ 55.3 µM) | 1 µg/mL (≈ 3.46 µM) | 8 µg/mL (≈ 27.6 µM) | 64 µg/mL (≈ 221 µM) | 1 µg/mL (≈ 3.46 µM) | 2 µg/mL (≈ 6.91 µM) | 4 µg/mL (≈ 13.8 µM)
c1ccc2c(c1)c1ccccc1n2CCCCCCn1ccnc1 | 8 µg/mL (≈ 25.2 µM) | 16 µg/mL (≈ 50.4 µM) | 1 µg/mL (≈ 3.15 µM) | 4 µg/mL (≈ 12.6 µM) | 128 µg/mL (≈ 403 µM) | 1 µg/mL (≈ 3.15 µM) | 8 µg/mL (≈ 25.2 µM) | 8 µg/mL (≈ 25.2 µM)
c1ccc2c(c1)c1ccccc1n2Cc1ccc(Cn2cncn2)cc1 | > 512 µg/mL | 4 µg/mL (≈ 11.8 µM) | > 512 µg/mL | 32 µg/mL (≈ 94.6 µM) | > 512 µg/mL | > 512 µg/mL | 256 µg/mL (≈ 756 µM) | > 512 µg/mL
BrCCCCCCn1c2ccccc2c2ccccc21 | > 512 µg/mL | > 512 µg/mL | > 512 µg/mL | > 512 µg/mL | 512 µg/mL (≈ 1550 µM) | > 512 µg/mL | 128 µg/mL (≈ 388 µM) | > 512 µg/mL
c1ccc2c(c1)c1ccccc1n2Cc1ccc(Cn2ccnc2)cc1 | 8 µg/mL (≈ 23.7 µM) | 16 µg/mL (≈ 47.4 µM) | 1 µg/mL (≈ 2.96 µM) | 8 µg/mL (≈ 23.7 µM) | > 512 µg/mL | 4 µg/mL (≈ 11.9 µM) | 1 µg/mL (≈ 2.96 µM) | 4 µg/mL (≈ 11.9 µM)
BrCc1ccc(Cn2c3ccccc3c3ccccc32)cc1 | > 512 µg/mL | > 512 µg/mL | 256 µg/mL (≈ 731 µM) | 256 µg/mL (≈ 731 µM) | > 512 µg/mL | 512 µg/mL (≈ 1460 µM) | 128 µg/mL (≈ 365 µM) | 256 µg/mL (≈ 731 µM)
O=C(N[C@H](CO)[C@H](O)c1ccc([N+](=O)[O-])cc1)C(Cl)Cl [CHLORAMPHENICOL] | 8 µg/mL (≈ 24.8 µM) | – | > 512 µg/mL | 64 µg/mL (≈ 198 µM) | – | 16 µg/mL (≈ 49.5 µM) | 64 µg/mL (≈ 198 µM) | > 512 µg/mL
OC(Cn1cncn1)(Cn1cncn1)c1ccc(F)cc1F [FLUCONAZOLE] | – | 0.5 µg/mL (≈ 1.63 µM) | – | – | 512 µg/mL (≈ 1670 µM) | – | – | –
CCn1cc(C(=O)O)c(=O)c2cc(F)c(N3CCNCC3)cc21 [NORFLOXACIN] | 1 µg/mL (≈ 3.13 µM) | – | 2 µg/mL (≈ 6.26 µM) | 0.5 µg/mL (≈ 1.57 µM) | – | 1 µg/mL (≈ 3.13 µM) | 8 µg/mL (≈ 25.1 µM) | 1 µg/mL (≈ 3.13 µM)
